Test results from ChEMBL document CHEMBL1629614, “Inhibition of methionyl-tRNA synthetase by REP8839 and effects of resistance mutations on enzyme activity” (Antimicrob Agents Chemother, 2009).

Legend:
[1] = test system: C=C(F)c1sc(CNCCCNc2cc(=O)c3ccccc3[nH]2)c(C)c1Br; experiment: Activity of Bacillus stearothermophilus MetRS by ATP:PPi exchange assay in presence of methionine; details: Geobacillus stearothermophilus
[2] = test system: C=C(F)c1sc(CNCCCNc2cc(=O)c3ccccc3[nH]2)c(C)c1Br; experiment: Activity of Bacillus stearothermophilus MetRS by ATP:PPi exchange assay in presence of ATP; details: Geobacillus stearothermophilus
Streptococcus pneumoniae [3] = experiment: Activity of Streptococcus pneumoniae MetRS1 by ATP:PPi exchange assay in presence of ATP
Staphylococcus aureus [4] = experiment: Ratio of Kcat to Km for Staphylococcus aureus MetRS in presence of methionine
Staphylococcus aureus [5] = experiment: Ratio of Kcat to Km for Staphylococcus aureus MetRS in presence of ATP
Method in brief: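 Purified recombinant S. aureus MetRS (30 nM) was assayed by ATP:PPi exchange at 30°C in Tris pH 8.0 with Mg acetate, KCl and DTT. [32P]PPi was matched to ATP, and ATP or methionine was varied. Time points from 1 to 10 min were quenched with EDTA, separated by PEI-cellulose TLC and read by phosphorimager. Initial rates were fitted to Michaelis-Menten.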

Staphylococcus aureus [6] = experiment: Activity of Staphylococcus aureus MetRS by ATP:PPi exchange assay in presence of methionine
Method in brief: (§1)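 Purified S. aureus MetRS (wild type or mutant; E. coli-expressed, ammonium sulfate cut, anion exchange) at 30 nM. ATP:PPi exchange at 30°C in 100 mM Tris-HCl pH 8.0, 5–10 mM Mg acetate, 80 mM KCl, 2.5 mM DTT, [32P]PPi plus cold PPi equal to ATP. Quenched with EDTA over 1–10 min, PEI-cellulose TLC, phosphorimager. Initial velocities versus varied ATP or methionine fit to Michaelis-Menten.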

Escherichia coli [7] = experiment: Activity of Escherichia coli MetRS by ATP:PPi exchange assay in presence of ATP
Homo sapiens [8] = species: Homo sapiens; experiment: Activity of human mitochondrial MetRS by ATP:PPi exchange assay in presence of methionine
Escherichia coli [9] = experiment: Activity of Escherichia coli MetRS by ATP:PPi exchange assay in presence of methionine
Staphylococcus aureus [10] = experiment: Ratio of Kcat to Km for Staphylococcus aureus MetRS in presence of tRNA
Homo sapiens [11] = species: Homo sapiens; experiment: Activity of human mitochondrial MetRS by ATP:PPi exchange assay in presence of ATP
Streptococcus pneumoniae [12] = experiment: Activity of Streptococcus pneumoniae MetRS1 by ATP:PPi exchange assay in presence of methionine
Staphylococcus aureus [13] = experiment: Activity of Staphylococcus aureus MetRS by ATP:PPi exchange assay in presence of ATP; method in brief: as §1
Staphylococcus aureus [14] = experiment: Activity of […] by scintillation proximity assay in presence of tRNA

Methionine--tRNA ligase (Geobacillus stearothermophilus), P23920, sequence (P23920 whole entry): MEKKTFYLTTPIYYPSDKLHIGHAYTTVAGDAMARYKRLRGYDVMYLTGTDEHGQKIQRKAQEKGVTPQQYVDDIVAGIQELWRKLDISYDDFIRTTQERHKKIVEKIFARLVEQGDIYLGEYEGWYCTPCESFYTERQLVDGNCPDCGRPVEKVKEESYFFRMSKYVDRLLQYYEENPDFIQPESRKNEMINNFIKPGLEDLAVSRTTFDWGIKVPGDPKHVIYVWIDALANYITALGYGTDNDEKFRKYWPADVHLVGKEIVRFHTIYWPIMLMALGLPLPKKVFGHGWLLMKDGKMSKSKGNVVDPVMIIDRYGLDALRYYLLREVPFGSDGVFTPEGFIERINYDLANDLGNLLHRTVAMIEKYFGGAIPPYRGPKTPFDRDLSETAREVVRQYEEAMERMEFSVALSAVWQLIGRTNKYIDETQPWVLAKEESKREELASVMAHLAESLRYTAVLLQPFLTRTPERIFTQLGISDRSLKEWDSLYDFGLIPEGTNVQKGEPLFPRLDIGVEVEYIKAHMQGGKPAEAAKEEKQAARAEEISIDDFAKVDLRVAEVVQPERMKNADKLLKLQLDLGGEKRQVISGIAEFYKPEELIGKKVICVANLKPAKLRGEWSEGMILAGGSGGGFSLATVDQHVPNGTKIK

| Molecule | Km [1] [µM] | Km [2] [µM] | Km (Streptococcus pneumoniae [3]) [µM] | kcat/Km (Staphylococcus aureus [4]) [M⁻¹ s⁻¹] | kcat/Km (Staphylococcus aureus [5]) [M⁻¹ s⁻¹] | Km (Staphylococcus aureus [6]) [µM] | Km (Escherichia coli [7]) [µM] | Km (Homo sapiens [8]) [µM] | Km (Escherichia coli [9]) [µM] | kcat/Km (Staphylococcus aureus [10]) [M⁻¹ s⁻¹] | Km (Homo sapiens [11]) [µM] | Km (Streptococcus pneumoniae [12]) [µM] | Km (Staphylococcus aureus [13]) [µM] | Km (Staphylococcus aureus [14]) [µM] | kcat (Staphylococcus aureus [14]) [s⁻¹] |
| --- | --- | --- | --- | --- | --- | --- | --- | --- | --- | --- | --- | --- | --- | --- | --- |
| Methionine--tRNA ligase (Geobacillus stearothermophilus), P23920 | 6 | 1 | – | – | – | – | – | – | – | – | – | – | – | – | – |
| C=C(F)c1sc(CNCCCNc2cc(=O)c3ccccc3[nH]2)c(C)c1Br | – | – | 514 | 250000 | 50000 | 100 | 20 | 20 | 20 | 490000 | 85 | 53 | 500 | 1 | 0.49 |
